According to the EternaBench riboswitch data:

System: MS2 coat protein
Assay: apparent Kd, MS2 coat protein; higher = weaker binding; RNA-MaP array; FMN 200 µM where present
In short: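 The apparent Kd is reported as the median of filtered per-cluster binding-curve fits. To get these curves, designs transcribed by stalled E. coli RNA polymerase on Illumina sequencing-chip clusters were titrated with SNAP-549-labelled MS2 coat protein from 0.7 or 1.5 nM, doubling to 3 µM. Titrations were run without and then with constant ligand in 100 mM Tris-HCl pH 7.5, 80 mM KCl, 4 mM MgCl2, BSA, DTT, yeast tRNA and Tween-20, and green signal was normalised to red-channel RNA signal and control-cluster median Fmax.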

[1] = designed as: OFF switch for flavin mononucleotide, no ligand
[2] = ligand present: flavin mononucleotide, designed as: OFF switch for flavin mononucleotide
[3] = designed as: ON switch for flavin mononucleotide, no ligand
[4] = ligand present: flavin mononucleotide, designed as: ON switch for flavin mononucleotide

| Sequence | apparent Kd [1] | apparent Kd [2] | apparent Kd [3] | apparent Kd [4] |
| --- | --- | --- | --- | --- |
| UCAUACGAUGAGGAUAUCUCCGUUAAAGUAUGUAGAGAAGGCGUUACAUGAGGAUCACCCAUGUUUGUGGGCAG | 304 nM | 385 nM | – | – |
| UCAUACGGUGAGGAUAUCUCCGCUAAAGUGUGUAGAGAAGGCGCUACAUGAGGAUCACCCAUGUUUGUGGGCAG | 402 nM | 149 nM | – | – |
| UCAUACGUUGAGGAUAUGUCAGUUAGAAUAUUUACAGAAGGCGAUACAUGAGGAUCACCCAUGUUUAUGGGCAU | 188 nM | 207 nM | – | – |
| UCAUAUUUACAAGGAUAUCAAUUAAUUAAACAUCCUACAUGAGGAUCACCCAUGUUAAAAUAUUAUGAGAAGGUGUAUUGUCGG | – | – | 32.7 nM | 40.3 nM |
| UCAUCAAAUUGAACAUGAGGAUCACCCAUGUAGGAUUAGCCACAGGAUAUCCGUGCUAGAAUGUGGGAGAAGGGUGGUCACUCC | – | – | 334 nM | 64.5 nM |
| UCAUGUCCUGAGGAUAUGUAGCGGAUAAACGCAACAGAAGGCAGGACAUGAGGAUCACCCAUGUGUGCCUUCUA | 96.6 nM | 14.2 nM | – | – |
| UCAUUGAUUGUGAGGAUAUCGAUGUGAUGGUUUGUCGAGAAGGCACAUGAGGAUCACCCAUGUGGGUGUGGGCU | 864 nM | 242 nM | – | – |
| UCAUUUAUUACAGGAUAUGUUAGAAUUCAGUUGUUUGGUUAUUACAUAUUAACAGAAGGGUAGAACAUGAGGAUCACCCAUGUA | – | – | 114 nM | 81.5 nM |
| UCCACUACUGAGAAGGGAUACAUAUAGUUCUAGUCAGGAUAUCGAUACAGUGCAGCAUGAGGACAUGAGGAUCACCCAUGUAUU | – | – | 22.1 nM | 16.2 nM |
| UCCAUCCCUGUGAGGAUAUCGUCCGUUUUUUGUUCCGAGAAGGCACAUGAGGAUCACCCAUGUUUUUUGUUUUU | 29.4 nM | 58.8 nM | – | – |
| UCCCUUGCUGGAGGAUAUCGCACAUGAGGAUCACCCAUGUCGGCACUCGGGCGCAUCCUCUUGGACGAGAAGGCCAGGAGGUAC | 179 nM | 79.4 nM | – | – |
| UCCGUAAUUCUGAGCUUCGCGAUGAGAAGGGUAGAGGCUGGGUCCUACAUGAGGAUCACCCAUGUACAGGAUAUCAUUGCACGA | 14.1 nM | 30.3 nM | – | – |
| UCCUACAUCGGAGGAUAUCAUGUGUAAACAUGAGGAUCACCCAUGUCGUACGAGAGUACGGAGAUUGAGAAGGCCGAUGUAGGU | – | – | 96 nM | 17.2 nM |
| UCCUACAUGGGAGGAUAUCCUCAAGAGACAUGAGGAUCACCCAUGUAUUAUAUGCCUCAUGGCAUGGAGAAGGCCCAUGUAGGU | – | – | 205 nM | 157 nM |
| UCCUCACAUGAGGAUCACCCAUGUCAGGAUAUCUGCGAGCAUUGGCCAAGGCCGCUCAGGAGAAGGGACGUCAA | 17.1 nM | 27.4 nM | – | – |
| UCCUCGAUGUAGAAGGCCGCGUCCGGCUCACGCGGAGGAUAUACAUGAGGAUCACCCAUGUGUCUGUGGCUAAUAUGGUACGGA | 120 nM | 14.4 nM | – | – |
| UCCUGAUUGAGAGGUAGGAGUGGUAGAAGGCGACCGGUGCCAGAUGACAUGAGGAUCACCCAUGUCGAGGAUAUACCACAGAAU | 6.96 nM | 13.1 nM | – | – |
| UCCUUGUCCUGAGGAUAUCCGUGGUGACCGAAAGGAGAAGGCAGGACAUGAGGAUCACCCAUGUACCCAGAAAACGUGCAGAGA | 35.9 nM | 232 nM | – | – |
| UCCUUGUCCUGAGGAUAUCCGUGGUUACCGAAAGGAGAAGGCAGGACAUGAGGAUCACCCAUGUACCCAGAAAACGUGCAGAGU | 125 nM | 381 nM | – | – |

| Sequence | apparent Kd [1] | apparent Kd [2] | apparent Kd [3] | apparent Kd [4] |
| --- | --- | --- | --- | --- |
| UCGAACUUUCAUGUAAUUCGCACAUGAGGAUCACCCAUGUACGAGGAUAUGUACCUGAACGGCUAACAGAAGGCGUACUGGGCA | 242 nM | 83.3 nM | – | – |
| UCGACCAGCGCCAGCCGAACAUGAGGAUCACCCAUGUACUCCAGAAGGCCGCCCAAGAACGGAGUGGAGGAUAUGGAGGUUCUC | – | – | 38 nM | 35.5 nM |
| UCGACCCUAGGAUAUACAUGAGGAUCACCCAUGUUUGUCGAAGAACGAACAGUCCUCAGUAGAAGGAGGACGAA | 22.3 nM | 23.8 nM | – | – |
| UCGAUAAGGAGAGGAUAUGGACAUGAGGAUCACCCAUGUACAUGGGAAUAUAUACUGAAUUUUUACUAGAAGGCUUACAUAAUU | 16.4 nM | 14.8 nM | – | – |
| UCGAUGCUAGGAUAUACGUAUACCUCCACCGUUGAUUCCUCACAUGAGGAUCACCCAUGUAGAAGGAGCAUCUA | 79.8 nM | 137 nM | – | – |
| UCGAUGCUAGGAUAUACUAAUACAACUACUGUAGUGUCUUCACAUGAGGAUCACCCAUGUAGAAGGAGCAUAUA | 26.3 nM | 20.3 nM | – | – |
| UCGAUGUAAGAGAAGGAGGACUUCAUGAGGAUCACCCAUGUGUUAGUACUUAGGAUAUUUGACAACAUGAGGAUCACCCAUGUC | – | – | 64.3 nM | 61.6 nM |
| UCGGCCGCCGUGAGGAUAUGCCCGCGCGCCCGCGGGCAGAAGGCACAUGAGGAUCACCCAUGUCCCGCGGCAUU | 16.2 nM | 35.1 nM | – | – |
| UCGGCGCGAGGAUAUACGGUUGCUUGGUAGGGUCGUGGCGUACAUGAGGAUCACCCAUGUAGAAGGCGCGCCGC | – | 60.3 nM | – | – |
| UCGGCGCGAGGAUAUGCGGCUGGUGCUUCGGGCUCUGGCGUACAUGAGGAUCACCCAUGUAGAAGGCGCGCCGC | 13.1 nM | 14.3 nM | – | – |
| UCGGCGCGAGGAUAUGCGGUUCCUCCCUCGGGCCGGAGCGUACAUGAGGAUCACCCAUGUAGAAGGCGCGCCGC | 13.9 nM | 15.1 nM | – | – |
| UCGUUUAUACAAGGAUAUCAAUUAUAGCUAAAUUCAACAUGAGGAUCACCCAUGUAACUAUGGAGUGAGAAGGUGUAAUGACUU | – | – | 514 nM | 302 nM |
| UCUACAUAAAUUCAUCAAUACAGAAAGGAUAUGAGAUACAUGAGGAUCACCCAUGUGCAUGUGAAUUAGAAGGUUCAAUUAACU | 14.4 nM | 11.1 nM | – | – |
| UCUGCCGCCGUGAGGAUAUGCCCGCGCGCACGCGGGCAGAAGGCACAUGAGGAUCACCCAUGUCCCGCGGUUUU | 17.6 nM | 38.1 nM | – | – |
| UCUUAUUGCAAGGAUAUGCAAAUUAUUUUUUAAGCAGAAGGUGCAACAUGAGGAUCACCCAUGUUUCCGGGAAA | 19.4 nM | 111 nM | – | – |
| UGAACUAUGUAGAAGGCCCACAUUUAUAUGUAGGGAGGAUAUACAUGAGGAUCACCCAUGUAAAGAGCAAGAGGAUUUGACAGA | 10.7 nM | 19.6 nM | – | – |
| UGAAGAAAGUAGAAGGUAGUCUUAAAAUAGGACUAAGGAUAUACAUGAGGAUCACCCAUGUACUCCUUUAAUAUCUUUGAAAUA | 5.5 nM | 5.42 nM | – | – |
| UGAAUGGCAGGAUAUACAUGAGGAUCACCCAUGUUGCUGCUCUAUAUGCCGUCCUUGAGUAGAAGGGUCAUUUA | 19.2 nM | 32.5 nM | – | – |
| UGAAUGUGAGGAUAUGGUGAGUAGUGCCAGAGCGCUGCUCACCAGAAGGCACAUGAGGAUCACCCAUGUACUUG | 64.3 nM | 179 nM | – | – |

| Sequence | apparent Kd [1] | apparent Kd [2] | apparent Kd [3] | apparent Kd [4] |
| --- | --- | --- | --- | --- |
| UGACCACAUGAGGAUCACCCAUGUGAGGAUAUCAGAAUACGGCAUCGGGCCGUACUUUUGAGAAGGCACAUAAA | 24.1 nM | 65.2 nM | – | – |
| UGACGAGUAGGAUAUUGGACUUGCGACAUGAGGAUCACCCAUGUGACGUCAACGUGGCACCAAGAAGGGCUACGUC | 68.1 nM | 46.9 nM | – | – |
| UGACGGAGCUGAGGAUAUAACAUGAGGAUCACCCAUGUAAGUCUCCAGGAAACUGGAGACAAUAGUUAGAAGGCAGCUCCGUCA | 14.6 nM | 19.4 nM | – | – |
| UGAGCAAGAGGAUAUACAAGGCGUGCGUGAGCACGAGGUUUACAUGAGGAUCACCCAUGUAGAAGGCUUGUUCU | 16.3 nM | 34.4 nM | – | – |
| UGAGCCUCGUGAGGAUAUACAUGAGGAUCACCCAUGUAAUAAAGUGAACGGAGGUAACUCCGAAUGUAGAAGGCACGAGGCUCA | 38 nM | 306 nM | – | – |
| UGAGCCUCGUGAGGAUAUACAUGAGGAUCACCCAUGUAAUAAAGUGAGCGGAGGAAACUCCGAAUGUAGAAGGCACGAGGCUCA | 26 nM | 186 nM | – | – |
| UGAGUAGCGUAACAACGCACAUGAGGAUCACCCAUGUCUACACAGGAUAUGCGACGCUCCAGUUAGCAGAAGGGUGAACUCAAA | – | – | 78.7 nM | 138 nM |
| UGAUAACAUGUAGGAUAUCCAGCAUUGACCAUCGGAGAAGGACAUGAGGAUCACCCAUGUACCGAUACAAUGGGAUAAUGGAAU | 15.5 nM | 17.2 nM | – | – |
| UGAUAACAUGUAGGAUAUGCAGCAUUGACCACUGCAGAAGGACAUGAGGAUCACCCAUGUAGCCGUACUAUGGGAUCACGCAAU | 47.7 nM | 232 nM | – | – |
| UGAUAGCACAGAGGAUAUGCGUAGUGUUAUCACUACAUGAGGAUCACCCAUGUAGAAGGCUGUGCUAUCUAAGUCGGAAACGAC | 6.33 nM | 7.44 nM | – | – |
| UGAUAGGACAGAGGAUAUACGGAUAGGAUCUACUAUCUUUCUCAAAUAACAUGAGGAUCACCCAUGUAGAAGGCUGUCCUAUCU | 23.2 nM | 119 nM | – | – |
| UGAUCGAGAGAUCUUAGAUUCUGGUAGGAUAUACAUUAUGUUAAAAUUACAUGAGGAUCACCCAUGUAGAAGGACUAGAGUCUA | 6.13 nM | 9.12 nM | – | – |
| UGCAUGCUAGGAUAUACGGGACAUUAGGGUUCGUUGUAUGGACAUGAGGAUCACCCAUGUAGAAGGAGCGUGCU | 27.4 nM | 112 nM | – | – |
| UGCAUGGUAGGAUAUACGGAACAUUAGGGUUUGUUGUGUGGACAUGAGGAUCACCCAUGUAGAAGGGCCGUGCU | 45.5 nM | 78.6 nM | – | – |
| UGCCAGUUAGGAUAUGACUCGACAGACAUGAGGAUCACCCAUGUCCGAGUGUGUGUUUUUUCAGAAGGGACGGCCC | 25.1 nM | 30.4 nM | – | – |
| UGCCCAAAUGGGCCGUGGCAGCGUGAGGAUAUGGGUUGGAUACAUGAGGAUCACCCAUGUUCCUCCUAGAAGGCACUUGUAACC | – | – | 183 nM | 41.5 nM |
| UGCCUGAGUCGAGGAUAUUAUGGAUCAAUUAAUACAUGAGGAUCACCCAUGUAAUUAAUUUAACAUGAGAAGGCGACUCAGGCU | – | – | 11.3 nM | 8.51 nM |
| UGCCUGAGUCGAGGAUAUUAUGGAUCCUUUAAUACAUGAGGAUCACCCAUGUAAUUAAUUAUACAUGAGAAGGCGACUCAGGCU | – | – | 88.8 nM | 12.5 nM |
